According to paper PMC3184254 (Nature Chemical Biology, 2011):
Like-named read-outs stand apart in the source and are kept apart here.

What was measured:
[1] = test system: H3K9me2 levels in J1 mES cells; experiment: Cellular potency; type: cell-based; settings: Mus musculus, 48 h, read-out: IC50 cellular potency
[2] = test system: HSC1-EF1α-EGFP-Puromycin retrovirus in J1 mES cells; experiment: Reactivation of silent EGFP retrovirus vector, flow cytometry; type: cell-based, mouse
[3] = test system: histone marks in MDA-MB-231 cells; experiment: Quantitative MS analysis of histone modifications; type: cell-based, human; settings: 1 μM for 48 h
Outline: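 MDA-MB-231 cells were treated at 1 µM for 48 h. Histones were acid-extracted, derivatized with propionic anhydride and digested with trypsin. Mock and treated samples carried D0 or D5 propionyl labels. Peptides were analysed by LC-MS/MS on an Orbitrap, with all data manually verified.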

[4] = test system: H3K9me2 mark in bulk histones in several cell lines; settings: cited from earlier work
MDA-MB-231 cells = experiment: MTT assay, MDA-MB-231; type: cell-based, human
J1 mES cells = experiment: SSEA1 pluripotency marker immunostaining, flow cytometry; type: cell-based, mouse; settings: day 10; 2 μM
cellular assays = experiment: Cellular assays, comparison with BIX01294; type: cell-based; settings: Supplementary Fig. 1
[5] = test system: H3K9me2 levels in MDA-MB-231 cells; experiment: H3K9me2 in-cell western, MDA-MB-231; type: cell-based, human; settings: read-out: IC50 for reduction of H3K9me2 levels; MDA-MB-231 cells, 48 h exposure, in-cell western
SETD8 = molecular target: T1, SETD8 (Homo sapiens, UniProt Q9NQR1); experiment: SAHH-coupled assay, SETD8; type: biochemical; settings: SAHH-coupled assay
T1 sequence (Q9NQR1 1-393): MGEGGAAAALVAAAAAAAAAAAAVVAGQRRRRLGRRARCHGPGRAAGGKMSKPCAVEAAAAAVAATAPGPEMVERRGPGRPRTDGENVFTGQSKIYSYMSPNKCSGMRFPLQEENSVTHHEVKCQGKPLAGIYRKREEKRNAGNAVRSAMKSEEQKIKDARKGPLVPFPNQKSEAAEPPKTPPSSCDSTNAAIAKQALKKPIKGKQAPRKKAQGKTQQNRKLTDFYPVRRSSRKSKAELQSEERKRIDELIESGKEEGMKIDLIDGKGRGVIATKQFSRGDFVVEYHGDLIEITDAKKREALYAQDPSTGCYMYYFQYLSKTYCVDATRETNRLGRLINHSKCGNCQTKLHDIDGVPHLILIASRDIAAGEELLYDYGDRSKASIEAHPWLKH
Outline: (§1)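 A fluorescence-based coupled assay used S-adenosyl-L-homocysteine hydrolase to follow conversion of cofactor SAM to SAH by the methyltransferase. IC50 values are the average of at least two separate experiments.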

panel of 24 kinases = experiment: Kinase selectivity panel; type: biochemical
GLP = GLP (Homo sapiens, UniProt Q9H9B1); experiment: SAHH-coupled assay, GLP; type: biochemical
GLP, sequence (Q9H9B1 whole entry): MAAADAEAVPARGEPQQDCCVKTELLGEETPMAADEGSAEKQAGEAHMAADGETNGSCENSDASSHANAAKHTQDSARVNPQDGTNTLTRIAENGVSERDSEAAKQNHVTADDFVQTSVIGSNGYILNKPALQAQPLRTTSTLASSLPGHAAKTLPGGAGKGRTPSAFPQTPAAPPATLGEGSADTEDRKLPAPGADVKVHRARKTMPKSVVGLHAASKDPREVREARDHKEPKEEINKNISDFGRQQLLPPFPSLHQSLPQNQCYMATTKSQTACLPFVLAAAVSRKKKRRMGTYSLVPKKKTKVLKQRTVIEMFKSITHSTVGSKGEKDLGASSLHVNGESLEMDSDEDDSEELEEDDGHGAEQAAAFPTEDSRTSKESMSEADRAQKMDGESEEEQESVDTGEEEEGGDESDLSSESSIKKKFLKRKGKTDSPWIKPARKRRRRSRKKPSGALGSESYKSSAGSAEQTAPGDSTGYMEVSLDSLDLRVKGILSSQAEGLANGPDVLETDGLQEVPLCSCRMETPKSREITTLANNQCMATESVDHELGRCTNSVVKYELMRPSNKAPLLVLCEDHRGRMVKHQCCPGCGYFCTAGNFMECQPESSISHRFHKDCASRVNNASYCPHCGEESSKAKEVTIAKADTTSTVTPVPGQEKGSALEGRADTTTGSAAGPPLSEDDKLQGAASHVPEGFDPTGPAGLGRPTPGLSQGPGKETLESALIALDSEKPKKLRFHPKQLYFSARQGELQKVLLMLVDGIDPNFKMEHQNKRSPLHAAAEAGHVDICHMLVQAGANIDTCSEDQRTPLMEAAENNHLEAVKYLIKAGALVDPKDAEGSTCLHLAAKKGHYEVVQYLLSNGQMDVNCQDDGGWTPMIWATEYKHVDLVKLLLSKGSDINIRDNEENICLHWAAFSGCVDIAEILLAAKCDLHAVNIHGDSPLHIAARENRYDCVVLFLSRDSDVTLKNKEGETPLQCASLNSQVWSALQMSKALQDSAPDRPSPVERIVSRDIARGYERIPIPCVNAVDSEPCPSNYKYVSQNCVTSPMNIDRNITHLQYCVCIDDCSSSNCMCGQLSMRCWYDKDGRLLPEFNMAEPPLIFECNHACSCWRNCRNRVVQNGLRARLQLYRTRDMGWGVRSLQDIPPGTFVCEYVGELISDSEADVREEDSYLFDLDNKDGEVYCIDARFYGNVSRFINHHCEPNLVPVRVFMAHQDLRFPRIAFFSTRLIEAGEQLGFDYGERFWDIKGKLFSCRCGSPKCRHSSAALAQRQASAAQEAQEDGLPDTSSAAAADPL

PRMT3 = PRMT3 (Homo sapiens, UniProt O60678); experiment: SAHH-coupled assay, PRMT3; type: biochemical; settings: SAHH-coupled assay
PRMT3, sequence (O60678 whole entry, species assumed): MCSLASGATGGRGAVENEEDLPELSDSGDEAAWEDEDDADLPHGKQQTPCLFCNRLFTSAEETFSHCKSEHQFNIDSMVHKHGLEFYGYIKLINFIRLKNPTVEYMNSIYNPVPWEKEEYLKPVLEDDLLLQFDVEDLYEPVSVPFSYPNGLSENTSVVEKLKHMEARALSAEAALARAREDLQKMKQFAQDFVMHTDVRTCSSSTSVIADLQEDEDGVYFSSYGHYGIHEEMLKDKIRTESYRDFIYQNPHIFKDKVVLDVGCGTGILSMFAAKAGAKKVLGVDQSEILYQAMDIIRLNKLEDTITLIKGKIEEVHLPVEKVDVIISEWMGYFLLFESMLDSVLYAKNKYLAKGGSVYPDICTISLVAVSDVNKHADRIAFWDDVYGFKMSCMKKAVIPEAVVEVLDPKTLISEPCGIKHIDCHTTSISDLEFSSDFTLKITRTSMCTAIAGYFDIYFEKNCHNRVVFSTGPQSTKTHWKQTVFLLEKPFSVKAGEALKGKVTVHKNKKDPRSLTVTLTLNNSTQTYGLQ
Outline: as §1

[6] = test system: retrovirus long terminal repeat and MAGEA2 promoter in mES cells; experiment: Bisulfite sequencing DNA methylation in mES cells; type: cell-based, mouse; settings: after 10 d of treatment
Outline: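 J1 mouse ES cells were grown on 0.1% gelatin in DMEM with 15% ES-qualified FBS, 4 mM L-glutamine, 0.1 mM nonessential amino acids, 1 mM pyruvate, 0.55 mM 2-mercaptoethanol and LIF. They carried a silenced HSC1 retroviral EGFP-puromycin reporter driven by the EF1a promoter.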

SETD7 = molecular target: T2, SETD7 (Homo sapiens, UniProt Q8WTS6); experiment: SAHH-coupled assay, SETD7; type: biochemical; settings: SAHH-coupled assay
T2 sequence (Q8WTS6 1-366): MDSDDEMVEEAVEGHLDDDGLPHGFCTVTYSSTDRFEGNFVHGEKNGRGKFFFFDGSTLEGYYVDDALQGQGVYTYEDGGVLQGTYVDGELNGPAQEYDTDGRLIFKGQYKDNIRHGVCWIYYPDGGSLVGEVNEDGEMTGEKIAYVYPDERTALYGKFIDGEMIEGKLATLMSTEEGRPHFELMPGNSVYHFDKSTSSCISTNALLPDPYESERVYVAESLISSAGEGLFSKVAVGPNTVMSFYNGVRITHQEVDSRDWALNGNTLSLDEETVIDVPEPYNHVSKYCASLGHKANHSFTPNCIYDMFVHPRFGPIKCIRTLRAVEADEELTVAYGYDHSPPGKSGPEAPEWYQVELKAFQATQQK
Outline: as §1

G9a = molecular target: T3, G9a (Homo sapiens, UniProt Q96KQ7); experiment: SAHH-coupled assay, G9a; type: biochemical
T3 sequence (Q96KQ7 1-1210): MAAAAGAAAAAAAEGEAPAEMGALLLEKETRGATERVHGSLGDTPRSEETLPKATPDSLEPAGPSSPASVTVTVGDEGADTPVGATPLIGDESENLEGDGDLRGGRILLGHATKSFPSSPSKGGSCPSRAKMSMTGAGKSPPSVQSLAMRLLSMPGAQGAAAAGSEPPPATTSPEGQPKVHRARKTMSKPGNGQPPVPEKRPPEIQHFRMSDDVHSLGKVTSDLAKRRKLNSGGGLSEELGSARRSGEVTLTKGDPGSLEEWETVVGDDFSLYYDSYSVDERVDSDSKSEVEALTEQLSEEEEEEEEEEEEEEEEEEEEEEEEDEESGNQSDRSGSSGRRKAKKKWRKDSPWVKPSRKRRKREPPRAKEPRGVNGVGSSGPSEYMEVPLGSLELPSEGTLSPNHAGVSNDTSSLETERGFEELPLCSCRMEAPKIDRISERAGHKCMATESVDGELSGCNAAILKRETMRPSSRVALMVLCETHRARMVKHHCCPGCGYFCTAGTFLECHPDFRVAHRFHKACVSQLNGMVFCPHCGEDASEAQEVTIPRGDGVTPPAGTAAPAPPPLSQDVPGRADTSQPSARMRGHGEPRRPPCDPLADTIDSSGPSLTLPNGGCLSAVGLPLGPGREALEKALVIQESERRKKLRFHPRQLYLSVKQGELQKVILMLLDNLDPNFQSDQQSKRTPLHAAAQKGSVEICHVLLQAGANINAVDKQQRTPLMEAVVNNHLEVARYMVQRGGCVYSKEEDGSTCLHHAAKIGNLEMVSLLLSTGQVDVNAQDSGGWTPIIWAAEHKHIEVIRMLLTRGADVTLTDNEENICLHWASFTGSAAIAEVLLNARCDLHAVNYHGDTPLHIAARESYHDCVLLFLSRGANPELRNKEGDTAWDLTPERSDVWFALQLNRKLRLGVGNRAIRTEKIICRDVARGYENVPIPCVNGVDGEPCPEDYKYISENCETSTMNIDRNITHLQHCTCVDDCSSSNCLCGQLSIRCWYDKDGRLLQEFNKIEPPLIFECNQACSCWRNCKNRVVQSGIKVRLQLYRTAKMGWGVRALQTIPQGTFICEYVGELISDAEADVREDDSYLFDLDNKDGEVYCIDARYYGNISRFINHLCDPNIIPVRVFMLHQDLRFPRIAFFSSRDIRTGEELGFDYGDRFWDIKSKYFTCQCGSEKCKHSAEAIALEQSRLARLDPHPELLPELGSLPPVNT

SUV39H2 = SUV39H2 (Homo sapiens, UniProt Q9H5I1); experiment: SAHH-coupled assay, SUV39H2; type: biochemical; settings: SAHH-coupled assay
SUV39H2, sequence (Q9H5I1 whole entry, species assumed): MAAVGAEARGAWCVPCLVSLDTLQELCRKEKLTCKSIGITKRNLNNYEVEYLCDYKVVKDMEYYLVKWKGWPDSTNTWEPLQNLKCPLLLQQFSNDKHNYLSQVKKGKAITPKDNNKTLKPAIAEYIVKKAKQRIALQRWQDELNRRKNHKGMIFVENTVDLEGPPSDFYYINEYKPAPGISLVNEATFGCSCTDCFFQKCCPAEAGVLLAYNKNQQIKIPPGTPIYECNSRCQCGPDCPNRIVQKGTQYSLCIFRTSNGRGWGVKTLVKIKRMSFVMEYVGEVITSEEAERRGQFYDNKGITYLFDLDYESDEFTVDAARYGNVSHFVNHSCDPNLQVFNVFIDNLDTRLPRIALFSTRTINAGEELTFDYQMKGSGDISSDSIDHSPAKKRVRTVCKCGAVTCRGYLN
Outline: as §1

For `COc1cc2nc(N3CCCN(C)CC3)nc(NC3CCN(Cc4ccccc4)CC3)c2cc1OC` [BIX01294, reference compound], the IC50 [1] was 2.04 µM, the “EGFP+ cells” value ([2]; day 10, 2 μM, untreated 36%) was 53% and the “state of treated cells” value ([2]; day 12, 2 μM) was “arrested or died”. For the same compound, the “levels of H3K9me2 by quantitative MS” value [3] was “to a lesser extent than UNC0638 did”, the “levels of H3K9me3 by quantitative MS” value [3] was “remained constant” and the “abundance of H3K9me2 mark in bulk histones” value ([4]; at 4.1 μM, several cell lines) was “reduced”. For the same compound, the “concentration toxic to cells” value [4] was “higher than 4.1 μM”, the EC50 (MDA-MB-231 cells; Homo sapiens, MDA-MB-231, read-out: EC50 cellular toxicity (MTT)) was 2.7 µM and the SSEA1 positive cells (J1 mES cells) was 65%.

In the case of `COc1cc2c(NC3CCN(C)CC3)nc(N3CCCN(C)CC3)nc2cc1OCCOCCN(C)C` [UNC0321], the “potency in cellular assays relative to BIX01294” value (cellular assays) is reported as “less potent than BIX01294”.

With `COc1cc2c(N(C)C3CCN(C(C)C)CC3)nc(C3CCCCC3)nc2cc1OCCCN1CCCC1` [UNC0737] the IC50 [5] was greater than 5 µM, the IC50 (SETD8) was “inactive” and the “reactivation of EGFP expression” value ([2]; 500 nM, above the 36% EGFP+ cells of untreated sample) was “did not reactivate EGFP expression”. The “activity against panel of 24 kinases” value (panel of 24 kinases) was “inactive”, the IC50 (GLP) was greater than 10 µM and the IC50 (PRMT3) was “inactive”. The “DNA methylation of retrovirus LTR and MAGEA2 promoter” value [6] was “hypermethylated”, the EC50 (MDA-MB-231 cells; read-out: EC50 cellular toxicity (MTT), MDA-MB-231 cells (n = 3)) was 8.7 µM and the IC50 (SETD7) was “inactive”. For the same compound, the “fold less potent than UNC0638” value (G9a; G9a and GLP biochemical assays) was greater than 300 fold, the IC50 (G9a; SAHH-coupled assay) was 5 µM and the IC50 (SUV39H2) was “inactive”.
